Screens (PubChem)
V-ATPase pH = regulators of yeast V-ATPase proton pumping, primary screen, pHLuorin cytosolic pH fluorescence | S. cerevisiae | AID 504577, 2011 | actives 0.37% (n = 350,000) | response, % at 10 µM; in the data active = response mostly above about 7.3%, no sharp cut-off; inactive = mostly below about 5.4%; note: actives read high
CR mimetic SO = reduction of superoxide in aged yeast, primary screen, HTS; S. cerevisiae aged cells, superoxide DHE fluorescence; hits give low values; superoxide response (% of plate mean), % at 10 µM; actives 0.18% (n = 330,000); AID 2690, 2010;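 active = superoxide response under a set limit, about three screen SD below normal, cut at about 65% in these data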;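 note: yeast aged for seven days with compound at 30 °C before DHE staining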
proKLK7 act = proKLK7 zymogen activators, primary screen, biochemical, fluorescence intensity. actives 0.9% (n = 370,000). AID 652039, 2013. Kallikrein-7 (Homo sapiens), P49862. purified proKLK7, EDANS-DABCYL substrate fluorescence; 100% is mature enzyme control, 0% vehicle. activation, % at 7 µM;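 active = activation above the mean of all tested compounds plus 3 SD, computed per campaign excluding outliers beyond control limits, cut at about 13% in these data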
Target sequence (P49862 whole entry, looked up): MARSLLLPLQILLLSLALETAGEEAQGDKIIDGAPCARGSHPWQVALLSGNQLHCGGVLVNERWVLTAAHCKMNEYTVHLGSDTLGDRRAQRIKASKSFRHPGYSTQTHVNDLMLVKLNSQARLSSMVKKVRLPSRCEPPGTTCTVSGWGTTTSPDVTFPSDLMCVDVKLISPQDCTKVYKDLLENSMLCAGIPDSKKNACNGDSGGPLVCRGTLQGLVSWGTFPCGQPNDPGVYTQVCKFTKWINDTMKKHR
Rce1 inh = yeast Rce1p protease inhibitors, primary screen, biochemical, fluorescence, cell-free homogeneous; yeast membranes, quenched prenylated peptide cleavage fluorescence; calls only; actives 0.27% (n = 290,000); AID 2563, 2010;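 active = fall in fluorescence gain of 50% or more versus controls, with final raw signal at or below 3038400; inconclusive = same 50% fall but final raw signal above 3038400; inactive = fall in fluorescence gain under 50%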
Target sequence (Q03530 whole entry, looked up): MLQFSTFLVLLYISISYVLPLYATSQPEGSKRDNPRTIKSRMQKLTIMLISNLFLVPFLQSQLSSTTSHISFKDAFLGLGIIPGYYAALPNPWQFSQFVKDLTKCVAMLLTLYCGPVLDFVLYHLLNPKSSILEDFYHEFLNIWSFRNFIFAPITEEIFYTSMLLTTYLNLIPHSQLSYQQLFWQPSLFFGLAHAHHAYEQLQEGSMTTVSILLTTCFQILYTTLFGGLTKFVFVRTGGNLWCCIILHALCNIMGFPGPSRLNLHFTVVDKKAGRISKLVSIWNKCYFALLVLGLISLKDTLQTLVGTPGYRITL
MIN6 prolif = inducers of MIN6 beta-cell proliferation, primary screen, ATP luminescence, uHTS | MIN6 cells proliferation, ATPlite luminescence, 48 h; cells starved in 0.2% serum; 100% = growth in 10% serum | proliferation, % at 10 µM | actives 0.29% (n = 330,000);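 active = compounds whose signal lies at least 3.5 SD above the mean of all wells on their plate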
T cell HTS = modulators of CD8 T cell-vesicle binding, primary screen, mouse 2C CD8+ T cells, flow cytometry; 2C CD8+ T cell-vesicle binding; hits give low values; response (vesicle binding), % at 7 µM; actives 0.068% (n = 330,000); AID 2052, 2009;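 active = response, share of CD8 T cells binding vesicles, and their 90th percentile fluorescence all below set limits, cut at about 80% in these data, passing the limit was not always enough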;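 note: values below 100% mean blocked vesicle binding to the CD8+ T cells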
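Incubation: binding step 1.5 h, 37 °C, antibody labelling 20 min, ice; system: murine 2C transgenic CD8+ T lymphocytes; technique: cytometric PE anti-B7-1 and Alexa647 anti-CD8 signals after 1% paraformaldehyde fixation; also added: QL9-charged Drosophila Ld/ICAM-1/B7-1 vesicles; control set: naked versus QL9-loaded vesicles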
proKLK7 act conf = proKLK7 zymogen activators, confirmation, biochemical, fluorescence intensity, triplicate; shares compounds with proKLK7 act; purified proKLK7, EDANS-DABCYL substrate fluorescence; scaled: vehicle 0, mature enzyme 100; activation, % at 7 µM; actives 68% (n = 3,200); AID 686949, 2013;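 active = activation, as change over the incubation, above the mean of all tested compounds plus 3 SD, cut at about 13% in these data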
EDANS-DABCYL int = EDANS-DABCYL substrate optical interference, artefact control for kallikrein-7 zymogen activator project, biochemical, fluorescence intensity, high throughput; actives 80% (n = 3,200); activation, % at 7 µM; shares compounds with proKLK7 act; AID 686952, 2013; no enzyme, 4 h; solvent 0%, active enzyme control 100%;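 active = activation above the all-compound mean plus 3 SD, ignoring values outside control-based bounds, cut at about 4.8% in these data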;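 note: value is the 4 h activation minus the activation read at time zero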
EDANS interf = counter-screen for kallikrein-7 activators: EDANS-DABCYL interference, dose response; EDANS-DABCYL peptide fluorescence interference, no enzyme; shares compounds with proKLK7 act; AID 720493; EC50, µM; actives 20% (n = 250);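 active = compounds that raise the fluorescence signal in this interference counterscreen, with EC50 at or below 10 µM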;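 note: intact quenched peptide substrate alone read at 355 nm excitation and 520 nm emission; signal is fluorescence gain from T0 to T4 after four hours at room temperature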
Of the large screens only hits and unclear results are named; the others gave an inactive call (follow-up assays come after a bar, where shown). A selection: hits, their analogues and other compounds. The true share with any hit is near 1.9%.

COc1ccc(NS(=O)(=O)c2ccc(S(=O)(=O)N3CCCC3)cc2)cc1Cl	none
CC1CCCC(C)N1CCCNC(=O)c1cc2c(s1)-c1ccccc1OC2 (stereo unspecified)	proKLK7 act 69, Rce1 inh inconclusive | proKLK7 act conf 62 | EDANS-DABCYL int 63
Cn1c(=O)c2c(nc(CCc3ccccc3)n2C)n(C)c1=O	none (no result: CR mimetic SO, Rce1 inh, MIN6 prolif, T cell HTS)
CCN1CCN(CCCNC(=O)c2cc3c(s2)-c2ccccc2OC3)CC1	proKLK7 act 37, Rce1 inh inconclusive | proKLK7 act conf 73 | EDANS-DABCYL int 70
Nc1ncnc2c1ncn2[C@@H]1O[C@H](CNS(=O)(=O)CCCCl)[C@@H](O)[C@H]1O	none (no result: Rce1 inh)
CNc1cc(-c2cccc(OC)c2F)nc2ccnn12	proKLK7 act 38 (no result: V-ATPase pH, CR mimetic SO, Rce1 inh, MIN6 prolif, T cell HTS) | proKLK7 act conf 28 | EDANS-DABCYL int 27
CC(=O)Nc1ccc(S(=O)(=O)Nc2nc3ccccc3nc2-n2ccc(=NC(=O)c3ccccc3)cc2)cc1	proKLK7 act 39 | proKLK7 act conf 40 | EDANS-DABCYL int 16 | EDANS interf inactive
CSC1=NSC2=NC(=O)/C(=C/c3coc4ccccc4c3=O)C(=N)N12	none (no result: Rce1 inh, MIN6 prolif)
Nc1cc(C(=O)OCC(=O)NCCC2=CCCCC2)ccc1Cl	none (no result: Rce1 inh)
C[C@H](O)C(=O)C1=Nc2c(nc(N)[nH]c2=O)NC1	proKLK7 act 16 (no result: Rce1 inh) | proKLK7 act conf 28 | EDANS-DABCYL int 33
Cc1ccc(S(=O)(=O)NN=C2CCCc3ccccc32)cc1	none (no result: CR mimetic SO, Rce1 inh, MIN6 prolif, T cell HTS)
CC(=O)Nc1ccc(C(=O)Nc2ccc(S(=O)(=O)NCC3CCCO3)cc2)cc1 (stereo unspecified)	none
O=C(CN1CCN(C2CCCCC2)CC1)c1ccc2cc[nH]c2c1	proKLK7 act 22 | proKLK7 act conf 20 | EDANS-DABCYL int 20
O=C(CCc1ccccn1)N1CCCC(N2CCN(c3ccc(F)cc3)CC2)C1 (stereo unspecified)	none (no result: CR mimetic SO, T cell HTS)
COC(=O)c1c(NC(=O)COC(=O)c2ccccn2)sc(C)c1C	none
COc1ccc2ccccc2c1/C=N/NC(=O)c1nnn(-c2nonc2N)c1C(C)C	proKLK7 act 40 | proKLK7 act conf inactive | EDANS-DABCYL int inactive
c1cc(Nc2ncnc3sc4c(c23)CCC4)ccn1	proKLK7 act 32.2 | proKLK7 act conf 55.8 | EDANS-DABCYL int 64.2
Cc1csc(NC(=O)c2cc3c(s2)-c2ccccc2OC3)n1	none
Cn1c(Cc2cccs2)nnc1SCC(=O)Nc1ccc2c(c1)OCO2	none (no result: V-ATPase pH, CR mimetic SO, Rce1 inh, MIN6 prolif, T cell HTS)
O=C(NC1CCC(O)CC1)c1cc(-c2ccco2)nc2ccccc12 (stereo unspecified)	proKLK7 act 27.9 | proKLK7 act conf 12.9 | EDANS-DABCYL int 10.9 | EDANS interf inactive
CCCN1CCN(CCCNC(=O)c2cc3c(s2)-c2c(C)cccc2OC3)CC1	proKLK7 act 42 | proKLK7 act conf 63 | EDANS-DABCYL int 71
Cc1cc(C)c2nc(NNC(=O)c3cc(-c4cccs4)nc4ccccc34)sc2c1	proKLK7 act 13.2 | proKLK7 act conf inactive | EDANS-DABCYL int 12.1
COC(=O)C1=C(C)N(Cc2ccc(Br)cc2)C(=S)NC1c1ccccc1 (stereo unspecified)	none (no result: V-ATPase pH, CR mimetic SO, Rce1 inh, MIN6 prolif, T cell HTS)
O=C(COC(=O)/C=C/c1cccs1)Nc1ccc(Cl)cc1F	none (no result: Rce1 inh)
O=C1CC(N(O)c2ccccc2)C(=O)N1c1ccc(Cl)c(Cl)c1 (stereo unspecified)	proKLK7 act 33.9 | proKLK7 act conf 459.4 | EDANS-DABCYL int 467.3
O=c1c2ccccc2[nH]c2ccccc12	proKLK7 act 17 (no result: Rce1 inh) | proKLK7 act conf 17 | EDANS-DABCYL int 24
O=C(NCc1ccccn1)c1[nH]c(C(F)(F)F)nc1-c1ccccc1	none (no result: V-ATPase pH, CR mimetic SO, Rce1 inh, MIN6 prolif, T cell HTS)
COc1ccc2ccccc2c1/C=N/NC(=O)c1nnn(-c2nonc2N)c1CN(C)C	none
CCOc1ccc(OCCC(=O)Nc2ccc3c(c2)OCO3)cc1	none (no result: Rce1 inh)
CCN(CC)CCN1C(=O)c2ccccc2NC1c1cc(OC)c(OC)c(OC)c1 (stereo unspecified)	proKLK7 act 98.5 | proKLK7 act conf 13.7 | EDANS-DABCYL int 18.0
CCCCOc1ccc(C(=O)NCC(=O)NCC(c2ccc(OC)cc2)N2CCOCC2)cc1 (stereo unspecified)	none (no result: Rce1 inh)
CCc1cc2c3c(c(=O)oc2cc1O)CCCC3	proKLK7 act 54 | proKLK7 act conf 62 | EDANS-DABCYL int 66
CC1CC(C)CN(CCCNC(=O)c2cc3c(s2)-c2ccccc2OC3)C1 (stereo unspecified)	proKLK7 act 44, Rce1 inh inconclusive | proKLK7 act conf inactive | EDANS-DABCYL int inactive
Cc1ccc(-c2cc(C(=O)OCC(=O)N(C)C3CCS(=O)(=O)C3)c3ccccc3n2)o1 (stereo unspecified)	proKLK7 act 135 | proKLK7 act conf 14 | EDANS-DABCYL int 11 | EDANS interf 7
COc1ccccc1N(CC(O)Cn1c2ccccc2c2ccccc21)S(=O)(=O)c1ccccc1 (stereo unspecified)	none
Cc1ccc(-c2c(C(=O)N/N=C/c3ccc4c(c3)OCO4)nnn2-c2nonc2N)cc1	proKLK7 act 195 | proKLK7 act conf 71 | EDANS-DABCYL int 75
C[C@H]1COc2c3ccc(I)cc3nn21	none (no result: V-ATPase pH, CR mimetic SO, Rce1 inh, MIN6 prolif, T cell HTS)
COC(=O)CNC(=O)CN1c2cccc3cccc(c23)S1(=O)=O	proKLK7 act 23 | proKLK7 act conf 17 | EDANS-DABCYL int 17
CC(=O)Nc1ccc(S(=O)(=O)Nc2nc3ccccc3nc2-n2ccc(=NC(=O)c3ccc(F)cc3)cc2)cc1	proKLK7 act 81 | proKLK7 act conf 96 | EDANS-DABCYL int 87
CCNc1nc2nc3ccc(C)cn3c(=O)c2cc1C(=O)NCC1CCCO1 (stereo unspecified)	proKLK7 act 74.6, Rce1 inh inconclusive | proKLK7 act conf 69.2 | EDANS-DABCYL int 68.8
CC(=O)Nc1c(Cl)cc2c(c1Cl)Cc1cc(C#N)ccc1-2	none (no result: CR mimetic SO, Rce1 inh, MIN6 prolif, T cell HTS)
